Drawing on ChEMBL document CHEMBL1135571, “Synthesis and optimization of a new family of type 3 17 beta-hydroxysteroid dehydrogenase inhibitors by parallel liquid-phase chemistry” (J Med Chem, 2002), this text covers inhibition and IC50 for eight compounds.

The nature of experiment [1]: Proliferative activity against Shionogi(AR+) cells at 0.1 uM concentration. Type of experiment: functional.
The target of experiment [2] is T1, 17-beta-hydroxysteroid dehydrogenase type 3 (Homo sapiens, UniProt P37058).
T1 sequence (P37058 whole entry): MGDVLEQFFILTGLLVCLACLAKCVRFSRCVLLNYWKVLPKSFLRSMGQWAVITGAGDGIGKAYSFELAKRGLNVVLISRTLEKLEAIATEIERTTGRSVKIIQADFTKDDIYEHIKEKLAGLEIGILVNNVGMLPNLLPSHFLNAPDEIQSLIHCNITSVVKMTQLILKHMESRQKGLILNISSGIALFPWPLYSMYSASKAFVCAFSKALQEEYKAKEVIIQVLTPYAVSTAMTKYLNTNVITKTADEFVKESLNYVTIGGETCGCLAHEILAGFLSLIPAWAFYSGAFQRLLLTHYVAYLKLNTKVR
The experiment can be described thus: The ability to inhibit the Type-3 17-beta- hydroxysteroid dehydrogenase activity in transfected human embryonic kidney (HEK)-293 cells experiment 3. Type of experiment: cell-based, HEK293. Summed up: (§1)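 Type 3 17β-HSD expressed by calcium phosphate transfection in HEK-293 cells. Cells sonicated in 50 mM sodium phosphate pH 7.4 with 20% glycerol and 1 mM EDTA, then spun at 10 000g for 1 h; the 100 000g microsomal pellet is the enzyme source. Assay at 37 °C in the same buffer with 5 mM NADPH and 0.05 μM [14C]Δ4-dione. Labeled testosterone formed is measured; […].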

A short description of experiment [3]: Proliferative activity against Shionogi(AR+) cells at 1 uM concentration. It is filed as functional.
The nature of experiment [4]: Proliferative activity against Shionogi (AR+) cells at 1 uM concentration. Type of experiment: functional.
The nature of experiment [5]: Proliferative activity against Shionogi (AR+) cells at 0.1 uM concentration. It is filed as functional.
The target in experiment [6] is T1, 17-beta-hydroxysteroid dehydrogenase type 3. Nature of the experiment: Concentration to inhibit 50% activity of the Type-3 17-beta- hydroxysteroid dehydrogenase. The method, boiled down:
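Microsomal fraction from HEK-293 cells transfected with type 3 17β-HSD, prepared by sonication and differential centrifugation (10 000g, then 100 000g) in 50 mM sodium phosphate pH 7.4, 20% glycerol, 1 mM EDTA. Incubated at 37 °C with 5 mM NADPH, 0.05 μM [14C]Δ4-dione and a range of inhibitor concentrations. Labeled testosterone formed is measured; IC50 is computed from the 50% inhibition point.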

Experiment [7] shares this target. The experiment can be described thus: Ability to inhibit the Type-3 17-beta- hydroxysteroid dehydrogenase activity transfected in human embryonic kidney (HEK)-293 cells experiment 3. Type of experiment: cell-based, HEK293.
Experiment [8] shares this target. The experiment can be described thus: Ability to inhibit the Type-3 17-beta- hydroxysteroid dehydrogenase activity transfected in human embryonic kidney (HEK)-293 cells experiment 2. Type of experiment: cell-based, HEK293.
Experiment [9] has the same target. Nature of the experiment: The ability to inhibit the Type-3 17-beta- hydroxysteroid dehydrogenase activity in transfected human embryonic kidney (HEK)-293 cells experiment 2. It is filed as cell-based, HEK293. The method, boiled down:
as §1

Several values for one entry are separate records, joined by “and”; a condition that tells them apart may be missing. Identical values can stand only once.

For orientation: inhibition means the percentage by which the read-out fell short of the control. A lower inhibition goes with little suppression. As a reminder, the IC50 is the concentration that gives 50% inhibition. Low values mean greater potency, high ones weaker potency. For `C[C@]12CC[C@](O)(Cc3ccccc3)CC1CC[C@@H]1[C@@H]2CC[C@]2(C)C(=O)CC[C@@H]12` (stereo partly drawn), the inhibition at 0.1 µM in experiment [1] is 27%. Moreover, the IC50 in [2] stood at 98 nM. In experiment [3], this compound came in with an inhibition at 1 µM of 100%.

Take `CCCC(=O)N(CC1C2CC3CC(C2)CC1C3)C[C@@]1(O)CC[C@@]2(C)C(CC[C@@H]3[C@@H]2CC[C@]2(C)C(=O)CC[C@@H]32)C1` (stereo partly drawn): at 1 µM the inhibition in [4] was 96%. Also, 0.1 µM produced 7% inhibition in experiment [5]. In [6], the IC50 was 35 nM and 57 nM.

In turn, `CCCCN(CC1C2CC3CC(C2)CC1C3)C[C@@]1(O)CC[C@@]2(C)C(CC[C@@H]3[C@@H]2CC[C@]2(C)C(=O)CC[C@@H]32)C1` (stereo partly drawn) came in with an inhibition at 0.1 µM in experiment [1] of 3%. Moreover, in experiment [3], the inhibition at 1 µM was determined as 7%. Further, the 50% inhibitory concentration (IC50) in [6] is 80 nM.

`C[C@]12CCC(=O)C=C1CC[C@@H]1[C@@H]2CC[C@]2(C)C(=O)CC[C@@H]12` [ANDROSTENEDIONE]: the IC50 in [7] came out at 489 nM; in experiment [8], 650 nM.

In [4], `C[C@]12CC[C@](O)(CN(CC3CCCCC3)C(=O)C3CC3)CC1CC[C@@H]1[C@@H]2CC[C@]2(C)C(=O)CC[C@@H]12` (stereo partly drawn) gave an inhibition at 1 µM of 0%. Further, in [5], 0.1 µM produced 1% inhibition. Further, in [6], the midpoint of inhibition, the IC50, lay at 85 nM.

Take `C[C@]12CC[C@@H](O)C[C@H]1CC[C@@H]1[C@@H]2CC[C@]2(C)C(=O)CC[C@@H]12` [ETIOCHOLANOLONE]: at 0.1 µM the inhibition in experiment [1] was 14%. Moreover, the IC50 in experiment [2] was determined as 182 nM. In addition, the inhibition at 1 µM in experiment [3] was determined as 2%.

As for `CCCCCCCCN(C[C@@]1(O)CC[C@@]2(C)C(CC[C@@H]3[C@@H]2CC[C@]2(C)C(=O)CC[C@@H]32)C1)C(=O)C1CC1` (stereo partly drawn), the IC50 in [9] is 57 nM. The compound further displayed an inhibition at 1 µM in experiment [4] of 0%. The same compound gave an inhibition at 0.1 µM in [5] of 0%.

In experiment [1], `C[C@]12CC[C@@]3(CC1CC[C@@H]1[C@@H]2CC[C@]2(C)C(=O)CC[C@@H]12)CN(CC(CN1CCOCC1)OC(=O)CCC1CCCC1)C(=O)O3` (stereo partly drawn) returned an inhibition at 0.1 µM of 4%. In [3], the inhibition at 1 µM came out at 6%. In experiment [6], this compound had an IC50 of 74 nM.
